In publication PMC6437812 (ChemistryOpen, 2019):

Legend:
HER2 = test: Western blot of Hsp90 client protein HER2 in SK-BR-3 cells; format: cell-based, human; details: 20 μM, 12 h
Outline: (§1)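 SK‐BR‐3 cells (DMEM, 10 % FBS) were exposed to test compound at 20 μM for 12 h, washed in ice-cold PBS and lysed in SDS sample buffer. Equal lysate amounts went through SDS‐PAGE and PVDF transfer, with blocking in 5 % milk/TBST pH 7.6. Primary antibodies were applied overnight at 4 °C and secondary antibodies 2 h at room temperature. Detection was by ECL.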

[1] = target: recombinant human full-length Hsp90α (Homo sapiens, UniProt P07900); test: FP assay, competition with FITC-GM; format: binding
[2] = system: breast cancer SK-BR-3 cell line; test: SRB anti-proliferative assay, SK-BR-3; format: cell-based; details: Homo sapiens, SK-BR-3, 120 h, read-out: SK-BR-3 (IC50±SD, μM) for 120 h
Outline: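 Cells from ATCC, grown in DMEM with 10 % FBS at 37 °C and 5 % CO2. Seeded in 96-well plates overnight, then exposed to increasing concentrations in triplicate for 72 h, or for a prolonged 120 h. Growth was read by sulforhodamine B staining at OD 510 nm. IC50 came from curve fitting.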

[3] = system: A549 and SK-BR-3 cell lines; test: Autophagy observed under the microscope; format: cell-based, human; details: 10 μM
Hsp72 = test: Western blot of Hsp72; format: cell-based, human; details: SK-BR-3 cells, 20 μM, 12 h
Outline: as §1

Structure (SMILES) | expression of HER2 (HER2) | also measured
Cc1cc(C)n(-c2nc(NN=Cc3c[nH]c4ccccc34)nc(Nc3ccc(Br)cc3)n2)n1 [Compound A1, 4‐(2‐((1H‐indol‐3‐yl)methylene)hydrazinyl)‐N‐(4‐bromophenyl)‐6‐(3,5‐dimethyl‐1H‐pyrazol‐1‐yl)‐1,3,5‐triazin‐2‐amine] | obviously reduced | competition with FITC-GM for binding to Hsp90α [1]: failed to compete; IC50 [2]: 10.8 ± 1.3 µM; induction of autophagy [3]: little autophagy was induced
Brc1ccc(Nc2nc(N/N=C\c3c[nH]c4ccccc34)nc(Nc3ccccc3)n2)cc1 [Compound A16] | obviously reduced | –
NNc1nc(Nc2ccccc2)nc(Nc2ccc(Br)cc2)n1 [Compound A20] | obviously reduced | –
NNc1nc(NCc2ccccc2)nc(Nc2ccc(Br)cc2)n1 [Compound A22] | obviously reduced | –
CCCNc1nc(NCCC)nc(Nc2ccc(Br)cc2)n1 [Compound A24] | obviously reduced | –
Brc1ccc(Nc2nc(NCc3ccccc3)nc(NCc3ccccc3)n2)cc1 [Compound A25] | obviously reduced | –
COC1=C2C[C@@H](C)C[C@H](OC)[C@H](O)[C@@H](C)/C=C(\C)[C@H](OC(N)=O)[C@@H](OC)/C=C\C=C(/C)C(=O)NC(=CC1=O)C2=O [GM, geldanamycin] | – | induction of Hsp72 (Hsp72): induced
